Test results published in ChEMBL document CHEMBL4196235, “SAR of 4-Alkoxybenzoic Acid Inhibitors of the Trypanosome Alternative Oxidase” (ACS Med Chem Lett, 2018).
Values after ≈ are worked out from the molar mass of the structure shown. Active and inactive are the calls of the source. The rule behind the calls is not given here.

Key:
[1] = Cytotoxicity against HEK293T cells after 30 hrs by resazurin dye based fluorescence assay; format: cell-based, HEK-293T; conditions: human
How it was run: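 Cytotoxicity was measured on human embryonic kidney (HEK) cells and reported as CC50. Values are the mean of 3 experiments ± SEM.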

[2] = test system: Trypanosoma brucei brucei; test: Resistant factor, ratio of EC50 for pentamidine-resistant bloodstream trypomastigote stage of Trypanosoma brucei brucei harboring AQP1 to 3 deletions to EC50 for bloodstream trypomastigote stage of wild-type Trypanosoma brucei brucei Lister 427 in presence of glycerol; format: functional
[3] = Selectivity index, ratio of CC50 for HEK293T cells to EC50 for bloodstream trypomastigote stage of wild type Trypanosoma brucei brucei Lister 427; format: toxicity; conditions: human; read-out: Ratio CC50/EC50
How it was run: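 The selectivity index was calculated as CC50 in HEK cells divided by EC50 against wild-type T. b. brucei s427 bloodstream trypomastigotes.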

[4] = test system: Trypanosoma brucei brucei; test: Antiparasitic activity against bloodstream trypomastigote stage of wild type Trypanosoma brucei brucei Lister 427 after 48 hrs by resazurin dye based fluorescence assay; format: functional, organism-based
How it was run: (§1)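 Bloodstream trypomastigotes of T. b. brucei s427 (wild type) were tested, both with and without glycerol. EC50 values are the mean of 3 experiments ± SEM.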

[5] = biological target: T1, Alternative oxidase, mitochondrial (Trypanosoma brucei brucei, UniProt Q26710); test: Inhibition of recombinant Trypanosoma brucei brucei alternative oxidase using ubiquinol-1 as substrate incubated for 2 mins followed by substrate addition by spectrophotometric method
T1 sequence (Q26710 whole entry): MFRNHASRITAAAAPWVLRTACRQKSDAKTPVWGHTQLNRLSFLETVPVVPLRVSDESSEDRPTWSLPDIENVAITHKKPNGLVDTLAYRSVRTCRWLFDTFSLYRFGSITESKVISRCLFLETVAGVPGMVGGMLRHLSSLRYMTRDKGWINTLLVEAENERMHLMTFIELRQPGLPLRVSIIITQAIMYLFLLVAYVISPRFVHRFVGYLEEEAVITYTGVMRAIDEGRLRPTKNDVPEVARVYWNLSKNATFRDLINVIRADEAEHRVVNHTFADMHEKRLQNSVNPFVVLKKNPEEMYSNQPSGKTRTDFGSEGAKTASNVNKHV
How it was run: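 The assay measured inhibition of the ubiquinol oxidase activity of purified recombinant ∆MTS-TAO from T. b. brucei.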

[6] = test system: Trypanosoma brucei brucei; test: Resistance factor, ratio of EC50 for diminazene, pentamidine and melaminophenyl arsenical-resistant bloodstream trypomastigote stage of Trypanosoma brucei brucei B48 harboring TbAT1 deletions to EC50 for bloodstream trypomastigote stage of wild-type Trypanosoma brucei brucei Lister 427; format: functional
[7] = test system: Trypanosoma brucei brucei; test: Antiparasitic activity against bloodstream trypomastigote stage of wild type Trypanosoma brucei brucei Lister 427 at 100 uM after 48 hrs by resazurin dye based fluorescence assay; format: functional, organism-based
[8] = Dissociation constant, pKa of the compound; format: physicochemical
[9] = test system: Trypanosoma brucei brucei; test: Resistant factor, ratio of EC50 for bloodstream trypomastigote stage of wild-type Trypanosoma brucei brucei Lister 427 assessed as inhibition of respiration in presence of glycerol to EC50 for bloodstream trypomastigote stage of wild-type Trypanosoma brucei brucei Lister 427 assessed as inhibition of respiration in absence of glycerol; format: functional
[10] = biological target: T1, Alternative oxidase, mitochondrial; test: Binding affinity to recombinant Trypanosoma brucei brucei 427 alternative oxidase expressed in Escherichia coli BL21 cells using ubiquinol-1 as substrate by spectrophotometric method
[11] = test system: Trypanosoma brucei brucei; test: Antiparasitic activity against bloodstream trypomastigote stage of wild type Trypanosoma brucei brucei Lister 427 after 48 hrs in presence of glycerol by resazurin dye based fluorescence assay; format: functional; conditions: Lister 427, 48 h; how it was run: as §1
[12] = Selectivity index, ratio of CC50 for HEK293T cells to EC50 for pentamidine-resistant bloodstream trypomastigote stage of Trypanosoma brucei brucei harboring AQP1 to 3 deletions; format: toxicity; conditions: human; read-out: Ratio CC50/EC50

SMILES | CC50 at 30 h [1] | selectivity ratio [3] | EC50 ([4]; Lister 427, 48 h) | IC50 [5] | Ratio EC50 [6] | other results
COC(=O)c1ccc(OCCCCCCCCCCCCC[P+](c2ccccc2)(c2ccccc2)c2ccccc2)cc1C.[Br-] | 350 nM | 19 | 18 nM | > 5000 nM | <1 | Ratio EC50 [2]: >2
COC(=O)c1ccc(OC/C(C)=C/CC/C(C)=C/CO)cc1C | > 100000 nM | – | – | 1690 nM | <1 | Activity [7]: inactive
C/C(=C\CO)CC/C=C(\C)CC/C=C(\C)COc1cc(C)c(C(=O)O)c(O)c1 | – | – | – | 3.1 nM | <1 | pKa [8]: < 5; Activity [7]: inactive
COc1cc(OCCCCCCCCCCCCCBr)cc(O)c1C=O | – | – | – | 2300 nM | <1 | Activity [7]: inactive
CCOC(=O)c1c(C)cc(OCCCCCCCCCCCCC[n+]2cccc3ccccc32)cc1O.[Br-] | 610 nM | 2.1 | 290 nM | > 5000 nM | <1 | –
O=C(NO)c1ccccc1O [SALICYLHYDROXAMIC ACID] | – | – | 62900 nM | – | – | –
N=C(N)c1ccc(OCCCCCOc2ccc(C(=N)N)cc2)cc1 [PENTAMIDINE] | – | – | 4.2 nM | – | – | –
CC(=O)OC/C=C(\C)CC/C=C(\C)COC(=O)c1ccc(O)cc1O | > 20000 nM | – | – | 9.1 nM | <1 | Ratio EC50 [9]: <1
COC(=O)c1ccc(OCCCCCCCCCCCCCBr)cc1O | 28600 nM | 3.5 | 8100 nM | > 5000 nM | <1 | Ratio EC50 [9]: <1
COC(=O)c1ccc(OC/C(C)=C/CC/C(C)=C/CO)cc1F | > 100000 nM | – | – | > 5000 nM | <1 | Activity [7]: inactive
COC(=O)c1ccc(OCCCCCCCCCCCCC[P+](c2ccccc2)(c2ccccc2)c2ccccc2)cc1O.[Br-] | – | – | 18 nM | 15 nM | <1 | –
O=C(O)c1ccc(OCCCCCCCCCC[P+](c2ccccc2)(c2ccccc2)c2ccccc2)cc1O.[Br-] | 8200 nM | 11 | 730 nM | > 5000 nM | <1 | Ratio EC50 [9]: <1
C/C(=C\CO)CC/C=C(\C)COc1ccc(C(=O)O)cc1 | – | – | – | 2400 nM | <1 | pKa [8]: < 5; Activity [7]: inactive
O=Cc1ccc(OCCCCCCCCCCCCCBr)cc1O | – | – | 17600 nM | 73 nM | – | –
COC(=O)c1ccc(OC/C(C)=C/CC/C(C)=C/COC(C)=O)cc1C | 45100 nM | 2.7 | 17000 nM | > 5000 nM | <1 | –
Cc1cc(OCCCCCCCCCCCCC[n+]2cccc3ccccc32)ccc1C(=O)O.[Br-] | 24400 nM | 2.3 | 10600 nM | > 5000 nM | <1 | –
C/C(=C\CO)CC/C=C(\C)COc1ccc(C(=O)O)c(C)c1 | – | – | – | 920 nM | <1 | pKa [8]: < 5; Activity [7]: inactive
CCOC(=O)c1c(C)cc(OC/C(C)=C/CC/C(C)=C/CC/C(C)=C/COC(C)=O)cc1O | 20800 nM | 3.1 | 6600 nM | > 5000 nM | <1 | –
Cc1cc(OCCCCCCCCCCCCC[P+](c2ccccc2)(c2ccccc2)c2ccccc2)ccc1C(=O)O.[Br-] | 4240 nM | 22 | 190 nM | > 5000 nM | <1 | Ratio EC50 [9]: <1
CCOC(=O)c1c(C)cc(OCCCCCCCCCCCCCBr)cc1O | 29600 nM | 3.3 | 8900 nM | > 5000 nM | <1 | Ratio EC50 [9]: <1
COC(=O)c1ccc(OC/C(C)=C/CC/C(C)=C/COC(C)=O)cc1F | – | – | – | – | <1 | –

SMILES | CC50 at 30 h [1] | selectivity ratio [3] | EC50 ([4]; Lister 427, 48 h) | IC50 [5] | Ratio EC50 [6] | other results
CCOC(=O)c1ccc(OC/C(C)=C/CC/C(C)=C/CO)cc1O | – | – | – | > 5000 nM | <1 | –
C/C(=C\CO)CC/C=C(\C)COc1ccc(C(=O)O)c(O)c1 | – | – | – | 2100 nM | <1 | pKa [8]: < 5; Activity [7]: inactive
COC(=O)c1ccc(OCCCCCCCCCC[P+](c2ccccc2)(c2ccccc2)c2ccccc2)cc1O.[Br-] | 440 nM | 184 | 2 nM | > 5000 nM | <1 | –
COC(=O)c1ccc(OCCCCCCCCCCCCC[n+]2cccc3ccccc32)cc1C.[Br-] | 300 nM | 1.9 | 160 nM | > 5000 nM | <1 | –
COC(=O)c1ccc(OCCCCCCCCCCCCC[P+](c2ccccc2)(c2ccccc2)c2ccccc2)cc1F.[Br-] | 220 nM | 4.5 | 50 nM | 740 nM | <1 | Ratio EC50 [2]: >2
C/C(=C\CO)CC/C=C(\C)COc1ccc(C(=O)O)c(F)c1 | – | – | – | 1100 nM | <1 | pKa [8]: < 5; Activity [7]: inactive
COC(=O)c1ccc(OCCCCCCCCCCCCCBr)cc1F | – | – | – | – | <1 | Activity [4]: inactive
COC(=O)c1ccc(OCCCCCCCCCCCCCBr)cc1C | – | – | – | – | <1 | Activity [4]: inactive
CC(C)=CCOc1ccc(C(=O)O)c(O)c1 | – | – | – | – | – | Ki [10]: 5000 nM
COC(=O)c1c(C)cc(OCCCCCCCCCCCCC[P+](c2ccccc2)(c2ccccc2)c2ccccc2)cc1O.[Br-] | – | – | – | – | <1 | Ratio EC50 [2]: >2
C/C(=C\Cc1c(O)c(Cl)c(C)c(C=O)c1O)CC/C=C(\C)[C@@H]1CC(=O)C(C)(C)O1 [ASCOFURANONE] | – | – | – | – | – | MIC ([4]; Lister 427, 48 h): 250 µM (≈ 105 µg/mL); MIC [11]: 0.03 µM
COC(=O)c1ccc(OC/C(C)=C/CC/C(C)=C/COC(C)=O)cc1O | 31800 nM | 1.7 | 19300 nM | > 5000 nM | <1 | –
O=C(O)c1ccc(OCCCCCCCCCCCCC[P+](c2ccccc2)(c2ccccc2)c2ccccc2)cc1O.[Br-] | 19600 nM | 227 | 86 nM | > 5000 nM | <1 | Ratio EC50 [2]: >2
COC(=O)c1cc(OCCCCCCCCCCCCC[P+](c2ccccc2)(c2ccccc2)c2ccccc2)ccc1O.[Br-] | 640 nM | – | 28 nM | 12 nM | <1 | –
O=Cc1ccc(OCCCCCCCCCCCCC[n+]2cccc3ccccc32)cc1O | > 200000 nM | > 114 | 1750 nM | 1230 nM | – | –
O=C(O)c1ccc(OCCCCCCCCCCCCC[P+](c2ccccc2)(c2ccccc2)c2ccccc2)cc1F.[Br-] | 8350 nM | 225 | 37 nM | > 5000 nM | <1 | Ratio EC50 [2]: >2
COC(=O)c1ccc(OC/C(C)=C/CC/C(C)=C/CO)cc1O | – | – | – | – | <1 | –
Cc1cc(OCCCCCCCCCCCCC[P+](c2ccccc2)(c2ccccc2)c2ccccc2)cc(O)c1C(=O)O.[Br-] | 830 nM | 64 | 13 nM | 4.2 nM | <1 | Ratio EC50 [9]: <1; selectivity ratio [12]: 230
CC(=O)OC/C=C(\C)CC/C=C(\C)COC(=O)c1ccc(OC/C(C)=C/CC/C(C)=C/COC(C)=O)cc1O | – | – | – | > 5000 nM | <1 | –
COC(=O)c1ccc(OCCCCCCCCCCCCC[n+]2cccc3ccccc32)cc1F.[Br-] | 3360 nM | 1.4 | 2400 nM | > 5000 nM | <1 | Ratio EC50 [9]: <1
